According to paper PMC10422108 (Journal of Pharmaceutical Analysis, 2023):

Assays:
Lewis lung cancer (LLC) = assay: Antitumor activity in Lewis lung cancer; type: in vivo, C57BL/6J male mice; details: LLC mice; PTX 25 mg/kg; PTX-R 14.4, 28.8, 57.6 mg/kg; 11 day; versus control
[1] = system: CTL1, OCT1 and OCT2 in LLC cells; assay: PTX-R uptake assay with transporter inhibitors; type: cell-based, mouse; details: 100 μmol/L HC-3, 60 μmol/L quinidine or 60 μmol/L cimetidine, 10 min
In short: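 LLC cells seeded at 2 × 10^5 cells/mL, grown 48 h, PBS-washed. Preincubated 20 min with inhibitor or PBS, then 4.5 μmol/L test compound ± inhibitor for 10 min. Stopped by three cold PBS washes; lysed 30 min in cold MeOH/0.1% FA containing 100 ng/mL docetaxel internal standard. Extract dried, reconstituted in ACN:H2O 1:9, quantified by LC-MS/MS (MRM).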

indices of the spleen and thymus (Lewis lung cancer (LLC)): notably reduced
Compound: CC(=O)O[C@H]1C(=O)[C@@]2(C)[C@H]([C@H](OC(=O)c3ccccc3)[C@]3(O)C[C@H](OC(=O)[C@H](O)[C@@H](NC(=O)c4ccccc4)c4ccccc4)C(C)=C1C3(C)C)[C@]1(OC(C)=O)CO[C@@H]1C[C@@H]2O [PTX, paclitaxel]
cellular uptake in presence of transporter inhibitors [1]: no influence on PTX transport
